Measurements from different studies.
Each line is one published result; the experiments were not run side by side.
Target: Mitogen-activated protein kinase kinase kinase 20 (MAP3K20, Homo sapiens, UniProt Q9NYL2)

Nc1c(C(=O)NCc2ccc(C(=O)NCCCC3CCCCC3)cc2)cnn1-c1ccccc1  remaining binding (binding; competition with immobilised ligand; 1 µM): 42%
Cn1c2c(c3ccc(Cl)c(Cl)c31)C(C#N)C1(CCOCC1)NC2=O (centres unmarked)  ΔTm (thermal stability; DSF; 10 µM): 0.1 °C
CN(c1ccnc(CNc2nc(Nc3ccc4c(c3)CC(=O)N4)ncc2C(F)(F)F)n1)S(C)(=O)=O  remaining binding (cell-free assay; competition with immobilised ligand; 1 µM): 100%
Cn1c2c(c3ccccc31)C(C#N)C(C)(C)NC2=O (centres unmarked)  ΔTm (thermal stability; DSF; 10 µM): -0.3 °C
COc1cc(Cl)c(C(=O)N[C@@H](CN[C@H]2CC[C@@H](N)CC2)Cc2ccc(C#N)cc2)cc1-c1ccc(CN[C@H](C)c2ccc(C)cc2)o1  remaining activity (enzyme activity; inhibitor; 1 µM): 97%
CC(C)(C)c1nc(-c2cccc(NS(=O)(=O)c3c(F)cccc3F)c2F)c(-c2ccnc(N)n2)s1  remaining activity (enzyme activity; inhibitor; radiometric; 1 µM): 101%
CN1CC(Oc2cnc(C#N)cc2-c2ccn3nc(NC(=O)C4CC4)cc3c2)C1  inhibition (enzyme activity; inhibitor; 1 µM): 12%
CCN1CCC2(CC1)NC(=O)c1c(c3ccc(Cl)c(Cl)c3n1C)C2C#N (racemic)  ΔTm (thermal stability; DSF; 10 µM): -0.3 °C
CC1=C(C#N)C(c2ccc3c(c2)c(NC(=O)c2ccccc2C)nn3C)C(C#N)=C(C)N1  remaining binding (cell-free assay; competition with immobilised ligand; 1 µM): 100%
CNC(=O)c1cc2c(Oc3ccc(NC(=O)C4(C(=O)Nc5ccc(F)cc5)CC4)cc3)ccnc2cc1OC  inhibition (enzyme activity; inhibitor; radiometric; 1 µM): 82%
N#CCCc1ccc2c(c1)-c1[nH]c3ccc([N+](=O)[O-])cc3c1CC(=O)N2  remaining signal (cell-free assay; 0.5 µM): 88.6%
O=C(Nc1cnn(-c2csc(C(=O)NC3COC3)c2)c1)Nc1ccccc1Cl  remaining activity (enzyme activity; inhibitor; 5 µM): 101%
CNC(=O)c1cc(Oc2ccc(NC(=O)Nc3ccc(Cl)c(C(F)(F)F)c3)cc2)ccn1  remaining signal (cell-free assay; 0.5 µM): 16.7%
c1ccc(CNc2nc(N3CCOc4ccccc43)nc3c2CCCC3)cc1  inhibition (target engagement in cells; inhibitor; chemoproteomics; 20 mM): -6.3%
O=C1NC(=O)c2cc(Nc3ccc(F)cc3)c(Nc3ccc(F)cc3)cc21  remaining signal (cell-free assay; 0.5 µM): 94.5%
Cn1c2c(Cl)c(Cl)ccc2c2cc(N)[nH]c(=O)c21  ΔTm (thermal stability; DSF; 10 µM): 0.6 °C
CSc1cccnc1N1CCN(Cc2nc3ccccc3[nH]2)CC1  remaining binding (cell-free assay; competition with immobilised ligand; 1 µM): 100%
Cc1sc(C(=O)NC2COC2)cc1-n1cc(NC(=O)Nc2c(F)cccc2Cl)cn1  remaining activity (enzyme activity; inhibitor; 10 µM): 89.9%
O=C(NC[C@@H]1[C@H]2CN(C(=O)OCc3cc(C(F)(F)F)cc(C(F)(F)F)c3)C[C@@H]12)c1ccc2[nH]nnc2c1  remaining binding (cell-free assay; competition with immobilised ligand; 1 µM): 86%
Nc1ncnc2occ(-c3ccc(NC(=O)Nc4cc(C(F)(F)F)ccc4F)cc3)c12  remaining signal (cell-free assay; inhibitor; 20 µM): 0.15%
O=C(N1CCS(=O)(=O)CC1)N1C[C@H](c2ccc(OC(F)(F)F)cc2)C[C@H](c2nc(C3CC3)no2)C1  remaining binding (cell-free assay; competition with immobilised ligand; 1 µM): 100%
CCOc1cc(-c2nncn2C)ccc1Nc1ncc2cc(C)nc(NCC(C)(C)C)c2n1  inhibition (cell-free assay; TR-FRET; 1 µM): ≤ 15%
Cc1c(C(=O)O)cc(-c2ccc(C3CCNCC3)cc2)c2ccc(-c3ccc(C(F)(F)F)cc3)cc12  remaining binding (binding; competition with immobilised ligand; 1 µM): 100%
Cn1c2c(c3ccc(Cl)c(Cl)c31)C(C#N)C(C)(C)NC2=O (centres unmarked)  ΔTm (thermal stability; DSF; 10 µM): 0.4 °C
Cc1nccc(COC(=O)N2C[C@@H]3[C@@H](CNC(=O)c4ccc5[nH]nnc5c4)[C@@H]3C2)n1  remaining binding (cell-free assay; competition with immobilised ligand; 1 µM): 90%
N#CC1c2c([nH]c3c(Cl)c(Cl)ccc23)C(=O)NC12CCCCC2 (racemic)  ΔTm (thermal stability; DSF; 10 µM): -0.3 °C
